# According to ChEMBL document CHEMBL1149284, “Discovery of pyrano[3,4-b]indoles as potent and selective HCV NS5B polymerase inhibitors” (J Med Chem, 2004):
# Calls of active or inactive are those of the source. No cut-off for these calls is given here.
# Key:
# [1] = Inhibition of HCV NS5B polymerase; design: species or system Hepacivirus hominis
# Summary of the method: (§1)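 In vitro nucleotide incorporation assay using functionally active recombinant NS5B with a hairpin-like primed RNA substrate. Controls: enzyme without compound (positive) and enzyme with basilen blue (negative). Result reported as IC50.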
# [2] = Inhibition of helicase; design: species or system Homo sapiens
# DNA polymerase beta = DNA polymerase beta (Homo sapiens, UniProt P06746); assay: Inhibition of human DNA polymerase beta
# Vero = assay: Cytotoxicity against Vero cells by MTS assay; format: cell-based; settings: chlorocebus sabaeus
# Summary of the method: (§2)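 MTS metabolic assay run on rapidly dividing and on stationary cells.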
# [3] = Inhibition of HIV reverse transcriptase; design: species or system Human immunodeficiency virus
# [4] = Cytotoxicity against Huh7 cells by MTS assay; format: cell-based; settings: human, huh-7; summary of the method: as §2
# [5] = Inhibition of calf thymus polymerase alpha; design: species or system Bos taurus
# [6] = Inhibition of HCV 1a NS5B polymerase; design: species or system Hepatitis C virus subtype 1a
# Summary of the method: (§3)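 In vitro nucleotide incorporation assay using functionally active recombinant NS5B enzyme and a hairpin-like primed RNA substrate. Enzyme without compound served as the positive control, and enzyme with basilen blue dye as the negative control. IC50 values were determined.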
# [7] = Inhibition of HCV 3a NS5B polymerase; design: species or system Hepatitis C virus subtype 3a; summary of the method: as §3
# Hepatitis C virus [8] = assay: Reduction of viral protein in Huh7 cells containing HCV sub-genomic replicon after 3 days; format: functional, organism-based; settings: Hepacivirus hominis; Huh-7
# Hepatitis C virus [9] = assay: Reduction of viral RNA in Huh7 cells containing HCV sub-genomic replicon after 3 days; format: functional, organism-based, Hepacivirus hominis; settings: Huh-7, 72 h
# Homo sapiens = organism: Homo sapiens; assay: Inhibition of human mitochondrial DNA polymerase gamma up to 80 uM
# Hepatitis C virus [10] = assay: Inhibition of HCV 1b NS5B polymerase; design: species or system Hepatitis C virus subtype 1b; summary of the method: as §1
IC50 [1] [nM],Structure (SMILES),Activity [4],also measured
> 30000,CCCC1(CC(=O)OCC)OCCc2c1[nH]c1c(C)ccc(C#N)c21 (centres undefined),–,–
6000,CCCC1(CC(=O)O)OCCc2c1[nH]c1cccc(Cl)c21 (centres undefined),–,–
3000,CCCC1(CC(=O)O)OCCc2c1[nH]c1c(Cl)ccc(CC)c21 (centres undefined),Not Active,IC50 [2]: > 75000 nM; IC50 (DNA polymerase beta): > 100000 nM; Activity (Vero): Not Active; IC50 [3]: > 100000 nM; IC50 [5]: > 100000 nM
80,CCC[C@]1(CC(=O)O)OCCc2c1[nH]c1c(C)cc(F)c(C#N)c21,> 50 µM,–
120,CCCC1(CC(=O)O)OCCc2c1[nH]c1c(C)cc(F)c(C#N)c21 (centres undefined),–,–
570,CCCC1(CC(=O)O)OCCc2c1[nH]c1c(C)ccc(C#N)c21 (centres undefined),–,–
270,CCCC1(CC(=O)O)OCCc2c1[nH]c1c(Cl)ccc(Cl)c21 (centres undefined),–,–
440,CCC[C@]1(CC(=O)O)OCCc2c1[nH]c1c(F)ccc(C#N)c21,> 50 µM,–
5200,CCC[C@@]1(CC(=O)O)OCCc2c1[nH]c1c(F)ccc(C#N)c21,> 50 µM,–
2000,CCC[C@]1(CC(=O)O)OCCc2c1[nH]c1c(Cl)ccc(CC)c21,> 50 µM,–
1100,CCC[C@@]1(CC(=O)O)OCCc2c1[nH]c1c(Cl)ccc(Cl)c21,49 µM,–
630,CCC[C@@]1(CC(=O)O)OCCc2c1[nH]c1c(C)cc(F)c(C#N)c21,> 50 µM,–
> 15000,CCC[C@@]1(CC(=O)O)OCCc2c1[nH]c1c(Cl)ccc(CC)c21,> 50 µM,–
1000,CCCC1(CC(=O)O)OCCc2c1[nH]c1c(F)ccc(C#N)c21 (centres undefined),–,–
> 30000,CCc1ccc(Cl)c2[nH]c3c(c12)CCOC3(CC)CC(=O)O (centres undefined),–,–
60,CCC[C@]1(CC(=O)O)OCCc2c1[nH]c1c(Cl)ccc(Cl)c21,33 µM,–
2400,"CCCC1(CC(=O)O)OCCc2c1[nH]c1c(C)ccc(C#N)c21 (single isomer, unassigned)",> 50 µM,–

Structure (SMILES),IC50 [1] [nM],Activity [4],also measured
CCC[C@]1(CC(=O)O)OCCc2c1[nH]c1c(C)ccc(C#N)c21,330,–,IC50 [6]: 300 nM; IC50 [7]: 300 nM; Activity (Hepatitis C virus [8]): Dose-dependent effect; EC50 (Hepatitis C virus [9]): 4800 nM; Activity (Homo sapiens): inactive; IC50 (Hepatitis C virus [10]): 300 nM
